Consider 4 compounds from ChEMBL document CHEMBL1250448, “Inhibitor hijacking of Akt activation” (Nat Chem Biol, 2009).

The target in assay [1] is Beta-adrenergic receptor kinase 1 (Homo sapiens) (UniProt P25098). Description: Inhibition of ADRBK1 at 1 uM in presence of 10 uM ATP by Select Screen kinase assay relative to untreated control. The method, boiled down:
(§1)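 Single-point screen at 1 μM against a panel of 220 purified kinases, run by Invitrogen staff as a SelectScreen profiling service. Read-out is percent inhibition of kinase activity.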

Assay [2] addresses RAC-beta serine/threonine-protein kinase (Homo sapiens) (UniProt P31751). Description: Inhibition of AKT2 at 1 uM in presence of 10 uM ATP by Select Screen kinase assay relative to untreated control. The method, boiled down: as §1
Assay [3] addresses Tyrosine-protein kinase BTK (Homo sapiens) (UniProt Q06187). Briefly: Inhibition of BTK at 1 uM in presence of 10 uM ATP by Select Screen kinase assay relative to untreated control. A digest of the protocol:
as §1

Assay [4] concerns the target Ribosomal protein S6 kinase alpha-4 (Homo sapiens) (UniProt O75676). Briefly: Inhibition of RPS6KA4 at 1 uM in presence of 10 uM ATP by Select Screen kinase assay relative to untreated control.
The target of assay [5] is Serine/threonine-protein kinase Sgk2 (Homo sapiens) (UniProt Q9HBY8). Briefly: Inhibition of SGK2 at 1 uM in presence of 10 uM ATP by Select Screen kinase assay relative to untreated control. The method, boiled down:
(§2)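 Commercial SelectScreen profiling panel of 220 purified kinases. Each kinase was tested at a single inhibitor concentration of 1 μM, and activity was expressed as percent inhibition.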

Assay [6] deals with Serine/threonine-protein kinase 3 (Homo sapiens) (UniProt Q13188). Briefly: Inhibition of STK3 at 1 uM in presence of 10 uM ATP by Select Screen kinase assay relative to untreated control.
Assay [7] deals with Calcium/calmodulin-dependent protein kinase type IV (Homo sapiens) (UniProt Q16566). Briefly: Inhibition of CAMK4 at 1 uM in presence of 10 uM ATP by Select Screen kinase assay relative to untreated control. A digest of the protocol:
as §1

The target in assay [8] is Dual specificity protein kinase CLK1 (Homo sapiens) (UniProt P49759). Briefly: Inhibition of CLK1 at 1 uM in presence of 100 uM ATP by Select Screen kinase assay relative to untreated control. The method, boiled down: (§3)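 Part of a 220-kinase panel of purified kinases, each tested with compound at 1 μM. Percent inhibition was measured in the Invitrogen SelectScreen profiling assay.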
Chain of Dual specificity protein kinase CLK1 (Homo sapiens) (P49759 whole entry, looked up): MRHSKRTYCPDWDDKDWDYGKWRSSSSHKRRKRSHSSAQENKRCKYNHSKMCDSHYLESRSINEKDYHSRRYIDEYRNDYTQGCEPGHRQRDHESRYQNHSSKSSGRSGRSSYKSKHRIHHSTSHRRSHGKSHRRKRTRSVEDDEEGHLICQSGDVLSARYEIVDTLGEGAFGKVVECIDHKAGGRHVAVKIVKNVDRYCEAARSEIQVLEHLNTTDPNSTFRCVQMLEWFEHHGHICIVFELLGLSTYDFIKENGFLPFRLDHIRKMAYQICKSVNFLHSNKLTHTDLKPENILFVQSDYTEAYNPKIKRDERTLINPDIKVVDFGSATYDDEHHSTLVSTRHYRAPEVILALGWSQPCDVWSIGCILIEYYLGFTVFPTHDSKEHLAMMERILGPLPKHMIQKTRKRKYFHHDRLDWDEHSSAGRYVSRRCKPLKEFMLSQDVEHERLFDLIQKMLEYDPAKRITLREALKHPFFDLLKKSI

Assay [9] has as its target Casein kinase II subunit alpha' (Homo sapiens) (UniProt P19784). Briefly: Inhibition of CSNK2A2 at 1 uM in presence of 10 uM ATP by Select Screen kinase assay relative to untreated control. The method, boiled down: as §3
Assay [10] deals with Death-associated protein kinase 3 (Homo sapiens) (UniProt O43293). Briefly: Inhibition of DAPK3 at 1 uM in presence of 10 uM ATP by Select Screen kinase assay relative to untreated control. A digest of the protocol: as §3
Chain of Death-associated protein kinase 3 (Homo sapiens) (O43293 whole entry, looked up): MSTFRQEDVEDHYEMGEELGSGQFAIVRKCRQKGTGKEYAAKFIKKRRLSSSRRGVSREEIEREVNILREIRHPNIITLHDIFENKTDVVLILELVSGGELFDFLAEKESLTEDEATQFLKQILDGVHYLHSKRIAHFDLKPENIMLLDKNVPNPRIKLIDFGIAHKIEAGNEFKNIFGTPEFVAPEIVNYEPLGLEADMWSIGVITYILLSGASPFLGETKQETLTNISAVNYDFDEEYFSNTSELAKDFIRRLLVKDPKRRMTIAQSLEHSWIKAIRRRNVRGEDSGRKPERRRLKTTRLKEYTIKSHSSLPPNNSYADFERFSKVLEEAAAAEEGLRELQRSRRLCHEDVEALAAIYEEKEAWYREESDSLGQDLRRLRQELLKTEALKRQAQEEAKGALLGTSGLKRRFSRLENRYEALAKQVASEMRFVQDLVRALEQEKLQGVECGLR
Assay [11] deals with Ephrin type-A receptor 3 (Homo sapiens) (UniProt P29320). Briefly: Inhibition of EPHA3 at 1 uM in presence of 10 uM ATP by Select Screen kinase assay relative to untreated control. The method, boiled down:
as §3

In assay [12] the target is Tyrosine-protein kinase FRK (Homo sapiens) (UniProt P42685). Description: Inhibition of FRK at 1 uM in presence of 10 uM ATP by Select Screen kinase assay relative to untreated control. The method, boiled down: as §3
For assay [13], the target named is Glycogen synthase kinase-3 beta (Homo sapiens) (UniProt P49841). Description: Inhibition of GSK3B at 1 uM in presence of 10 uM ATP by Select Screen kinase assay relative to untreated control. A digest of the protocol:
as §3

In assay [14] the target is Tyrosine-protein kinase ITK/TSK (Homo sapiens) (UniProt Q08881). Description: Inhibition of ITK at 1 uM in presence of 10 uM ATP by Select Screen kinase assay relative to untreated control.
Chain of Tyrosine-protein kinase ITK/TSK (Homo sapiens) (Q08881 whole entry): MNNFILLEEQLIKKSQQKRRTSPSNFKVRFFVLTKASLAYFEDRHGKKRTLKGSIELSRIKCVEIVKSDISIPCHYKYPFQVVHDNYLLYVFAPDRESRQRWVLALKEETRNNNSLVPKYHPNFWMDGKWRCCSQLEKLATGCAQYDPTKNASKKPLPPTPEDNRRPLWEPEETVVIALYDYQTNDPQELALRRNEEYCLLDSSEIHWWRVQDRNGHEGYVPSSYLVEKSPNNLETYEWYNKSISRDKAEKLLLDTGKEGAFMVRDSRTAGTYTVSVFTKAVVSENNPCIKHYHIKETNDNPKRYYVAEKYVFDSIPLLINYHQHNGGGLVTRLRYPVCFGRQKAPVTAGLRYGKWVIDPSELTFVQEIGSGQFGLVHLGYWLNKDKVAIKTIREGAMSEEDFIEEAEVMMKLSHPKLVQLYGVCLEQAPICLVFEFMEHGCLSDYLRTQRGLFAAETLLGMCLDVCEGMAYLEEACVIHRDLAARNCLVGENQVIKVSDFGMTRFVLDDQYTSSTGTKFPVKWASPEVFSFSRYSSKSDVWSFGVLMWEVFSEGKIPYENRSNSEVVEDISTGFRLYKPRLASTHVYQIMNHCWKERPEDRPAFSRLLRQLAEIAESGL
For assay [15], the target named is Tyrosine-protein kinase JAK2 (Homo sapiens) (UniProt O60674). Briefly: Inhibition of JAK2 at 1 uM in presence of 10 uM ATP by Select Screen kinase assay relative to untreated control. A digest of the protocol: (§4)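 Single-concentration profiling at 1 μM against a panel of 220 purified kinases, run as an outsourced SelectScreen kinase profiling service. Activity is expressed as percent inhibition.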

Assay [16] has as its target Vascular endothelial growth factor receptor 2 (Homo sapiens) (UniProt P35968). Description: Inhibition of KDR at 1 uM in presence of 10 uM ATP by Select Screen kinase assay relative to untreated control. A digest of the protocol:
as §4

Assay [17] deals with Mast/stem cell growth factor receptor Kit (Homo sapiens) (UniProt P10721). Briefly: Inhibition of KIT at 1 uM in presence of 100 uM ATP by Select Screen kinase assay relative to untreated control. The method, boiled down: as §4
Assay [18] addresses Mitogen-activated protein kinase kinase kinase kinase 4 (Homo sapiens) (UniProt O95819). Description: Inhibition of MAP4K4 at 1 uM in presence of 10 uM ATP by Select Screen kinase assay relative to untreated control.
The target of assay [19] is Tyrosine-protein kinase Mer (Homo sapiens) (UniProt Q12866). Briefly: Inhibition of MERTK at 1 uM in presence of 10 uM ATP by Select Screen kinase assay relative to untreated control. A digest of the protocol: as §4
The target of assay [20] is Serine/threonine-protein kinase PAK 6 (Homo sapiens) (UniProt Q9NQU5). Description: Inhibition of PAK6 at 1 uM in presence of 10 uM ATP by Select Screen kinase assay relative to untreated control.
Chain of Serine/threonine-protein kinase PAK 6 (Homo sapiens) (Q9NQU5 whole entry, looked up): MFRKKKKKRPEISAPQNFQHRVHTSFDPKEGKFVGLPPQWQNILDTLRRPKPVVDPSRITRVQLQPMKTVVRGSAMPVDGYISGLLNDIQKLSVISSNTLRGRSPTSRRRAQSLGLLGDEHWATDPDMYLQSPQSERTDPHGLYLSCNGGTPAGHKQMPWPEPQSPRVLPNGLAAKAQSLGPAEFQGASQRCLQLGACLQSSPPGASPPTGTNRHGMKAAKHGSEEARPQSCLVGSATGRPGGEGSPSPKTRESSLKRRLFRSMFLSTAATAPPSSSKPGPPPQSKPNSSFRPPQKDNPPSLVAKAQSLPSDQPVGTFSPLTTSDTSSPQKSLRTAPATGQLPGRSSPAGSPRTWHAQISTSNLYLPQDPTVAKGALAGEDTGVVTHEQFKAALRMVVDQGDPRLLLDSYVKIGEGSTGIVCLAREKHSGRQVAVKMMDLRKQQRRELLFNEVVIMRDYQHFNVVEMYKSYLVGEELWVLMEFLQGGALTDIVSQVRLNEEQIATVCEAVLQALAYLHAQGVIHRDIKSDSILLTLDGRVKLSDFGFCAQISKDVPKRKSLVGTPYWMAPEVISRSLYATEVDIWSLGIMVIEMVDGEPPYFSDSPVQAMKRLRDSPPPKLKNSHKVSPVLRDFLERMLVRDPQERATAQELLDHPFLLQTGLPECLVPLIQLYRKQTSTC
The test system of assay [21] is Platelet-derived growth factor receptor alpha (Homo sapiens), P16234 [T674I]. Briefly: Inhibition of PDGFRalpha T674I mutant at 1 uM in presence of 10 uM ATP by Select Screen kinase assay relative to untreated control. A digest of the protocol:
as §2

Assay [22] addresses Serine/threonine-protein kinase pim-1 (Homo sapiens) (UniProt P11309). Description: Inhibition of PIM1 at 1 uM in presence of 10 uM ATP by Select Screen kinase assay relative to untreated control. The method, boiled down: (§5)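 Profiling panel of 220 purified kinases (SelectScreen), each compound tested at 1 μM. Read-out is percent inhibition of kinase activity.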
Assay [23] concerns the target Protein kinase C beta type (Homo sapiens) (UniProt P05771). Briefly: Inhibition of PRKCB1 at 1 uM in presence of 10 uM ATP by Select Screen kinase assay relative to untreated control.
The target of assay [24] is Protein kinase C delta type (Homo sapiens) (UniProt Q05655). Briefly: Inhibition of PRKCD at 1 uM in presence of 10 uM ATP by Select Screen kinase assay relative to untreated control. The method, boiled down:
as §5

In assay [25] the target is Casein kinase I isoform epsilon (Homo sapiens) (UniProt P49674). Briefly: Inhibition of CSNK1E at 1 uM in presence of 10 uM ATP by Select Screen kinase assay relative to untreated control.
Assay [26] addresses RAC-alpha serine/threonine-protein kinase (Homo sapiens, UniProt P31749). Description: Induction of AKT1 Thr308 phosphorylation expressed in IGF1-stimulated HEK293 cells treated 20 mins before IGF1 stimulation by immunoblotting. The assay is classed as cell-based. The method, boiled down:
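HEK293 cells (not transfected), serum-starved overnight, then given inhibitor for 20 min before 50 ng/ml IGF-1 for a further 10 min. Cells detached in ice-cold Ca/Mg-free PBS with 0.04% EDTA and lysed in Tris pH 7.5 Triton buffer with protease/phosphatase inhibitors. Lysates cleared at 14000 g, protein equalised by Bradford, and pThr308, pSer473 and GSK3β pSer9 read by immunoblot with ECL.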

Activity calls are given as the source filed them. The calls are words filed in the database; no cut-off is given here.

The inhibition is the drop in the measured response relative to a control, in per cent.

Chain of Serine/threonine-protein kinase pim-1 (Homo sapiens) (P11309 whole entry, looked up): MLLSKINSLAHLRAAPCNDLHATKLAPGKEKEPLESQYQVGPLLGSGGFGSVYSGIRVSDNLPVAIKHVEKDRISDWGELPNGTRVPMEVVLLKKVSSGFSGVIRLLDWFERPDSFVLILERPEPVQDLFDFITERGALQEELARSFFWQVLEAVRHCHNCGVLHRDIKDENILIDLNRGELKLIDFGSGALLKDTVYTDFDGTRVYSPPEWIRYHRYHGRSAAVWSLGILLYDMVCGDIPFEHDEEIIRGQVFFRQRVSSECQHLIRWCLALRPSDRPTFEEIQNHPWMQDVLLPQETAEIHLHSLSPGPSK
Chain of Ephrin type-A receptor 3 (Homo sapiens) (P29320 whole entry): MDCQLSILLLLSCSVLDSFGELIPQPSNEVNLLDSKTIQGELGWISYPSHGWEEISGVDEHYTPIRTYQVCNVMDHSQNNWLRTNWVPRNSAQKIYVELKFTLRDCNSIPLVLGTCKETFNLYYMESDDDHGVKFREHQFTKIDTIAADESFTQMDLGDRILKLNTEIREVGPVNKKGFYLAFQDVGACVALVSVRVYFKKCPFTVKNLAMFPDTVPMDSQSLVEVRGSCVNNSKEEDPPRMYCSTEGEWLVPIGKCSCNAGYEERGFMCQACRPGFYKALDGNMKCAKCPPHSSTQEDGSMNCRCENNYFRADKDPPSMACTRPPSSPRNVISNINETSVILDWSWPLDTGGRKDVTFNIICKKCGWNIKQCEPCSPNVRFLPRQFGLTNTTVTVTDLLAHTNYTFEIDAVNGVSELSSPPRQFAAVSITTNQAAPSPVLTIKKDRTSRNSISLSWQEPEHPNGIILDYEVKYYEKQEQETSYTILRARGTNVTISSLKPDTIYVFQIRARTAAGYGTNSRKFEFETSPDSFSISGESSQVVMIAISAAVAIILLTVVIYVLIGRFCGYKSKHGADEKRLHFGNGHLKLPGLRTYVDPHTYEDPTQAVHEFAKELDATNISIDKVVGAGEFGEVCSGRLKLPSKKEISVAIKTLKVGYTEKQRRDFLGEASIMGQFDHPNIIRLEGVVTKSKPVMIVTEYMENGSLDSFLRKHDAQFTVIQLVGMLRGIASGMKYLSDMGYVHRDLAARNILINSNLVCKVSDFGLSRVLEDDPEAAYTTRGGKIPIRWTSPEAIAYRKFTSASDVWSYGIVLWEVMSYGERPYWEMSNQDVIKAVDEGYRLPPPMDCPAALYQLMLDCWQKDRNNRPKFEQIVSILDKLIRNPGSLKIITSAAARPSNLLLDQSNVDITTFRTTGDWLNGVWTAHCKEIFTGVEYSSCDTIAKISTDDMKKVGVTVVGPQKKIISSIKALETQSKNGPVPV
Chain of Protein kinase C delta type (Homo sapiens) (Q05655 whole entry, looked up): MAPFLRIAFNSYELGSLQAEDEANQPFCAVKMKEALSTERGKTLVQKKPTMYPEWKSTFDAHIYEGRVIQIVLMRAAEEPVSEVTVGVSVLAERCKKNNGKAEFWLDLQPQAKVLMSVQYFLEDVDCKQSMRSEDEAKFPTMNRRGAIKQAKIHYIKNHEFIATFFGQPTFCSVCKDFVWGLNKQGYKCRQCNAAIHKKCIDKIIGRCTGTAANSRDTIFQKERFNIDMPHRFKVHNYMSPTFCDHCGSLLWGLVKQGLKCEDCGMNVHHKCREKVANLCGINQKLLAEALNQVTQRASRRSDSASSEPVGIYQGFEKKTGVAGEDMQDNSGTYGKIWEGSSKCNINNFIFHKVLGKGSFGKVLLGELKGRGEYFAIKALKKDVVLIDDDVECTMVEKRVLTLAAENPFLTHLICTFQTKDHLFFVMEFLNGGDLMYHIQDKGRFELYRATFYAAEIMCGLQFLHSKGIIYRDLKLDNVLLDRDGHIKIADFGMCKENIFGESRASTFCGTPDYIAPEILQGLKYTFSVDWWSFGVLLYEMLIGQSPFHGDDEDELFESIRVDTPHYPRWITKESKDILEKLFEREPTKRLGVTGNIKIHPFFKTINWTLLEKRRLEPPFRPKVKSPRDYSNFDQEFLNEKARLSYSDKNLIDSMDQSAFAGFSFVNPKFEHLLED
Chain of Ribosomal protein S6 kinase alpha-4 (Homo sapiens) (O75676 whole entry, looked up): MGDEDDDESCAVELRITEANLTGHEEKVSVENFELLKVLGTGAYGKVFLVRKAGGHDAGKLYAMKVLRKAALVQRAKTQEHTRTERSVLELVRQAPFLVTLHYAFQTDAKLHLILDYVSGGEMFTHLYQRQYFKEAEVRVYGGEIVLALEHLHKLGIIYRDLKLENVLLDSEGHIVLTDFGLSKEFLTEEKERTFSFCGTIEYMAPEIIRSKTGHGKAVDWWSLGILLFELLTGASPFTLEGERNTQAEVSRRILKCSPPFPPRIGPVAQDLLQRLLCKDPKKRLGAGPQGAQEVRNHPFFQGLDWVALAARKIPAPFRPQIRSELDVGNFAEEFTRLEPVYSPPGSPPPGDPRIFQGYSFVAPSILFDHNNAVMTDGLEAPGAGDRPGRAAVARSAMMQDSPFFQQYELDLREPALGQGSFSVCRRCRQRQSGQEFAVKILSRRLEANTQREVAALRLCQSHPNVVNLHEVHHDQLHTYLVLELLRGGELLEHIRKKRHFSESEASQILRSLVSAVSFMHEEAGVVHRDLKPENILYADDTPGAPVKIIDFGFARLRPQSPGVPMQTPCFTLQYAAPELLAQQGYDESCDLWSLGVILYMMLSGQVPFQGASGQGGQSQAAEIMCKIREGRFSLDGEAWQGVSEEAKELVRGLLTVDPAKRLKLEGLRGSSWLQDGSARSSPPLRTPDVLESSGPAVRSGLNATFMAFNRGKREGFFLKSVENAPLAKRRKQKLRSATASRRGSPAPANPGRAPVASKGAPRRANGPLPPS

Take `O=C(NCCCNc1nc(Nc2cccc(NC(=O)N3CCCC3)c2)ncc1I)c1cccs1`: the inhibition in [1] stood at 15%; in assay [2], 9%; in assay [3] it was 23%; in assay [4] it was 75%; in [5], 25%; in assay [6], 21%. The inhibition in [7] came out at 8%; in assay [8] it was 30%; in assay [9] it was 26%; in assay [10], 13%; in assay [11], 13%; in [12], 16%. The inhibition was found to be 69% in assay [13]; 56% in assay [14]; 74% in assay [15]; 79% in assay [16]; 13% in assay [17]; 39% in [18]. Besides, the inhibition in assay [19] is 17%; in [20], 11%; in assay [21] it was 55%; in assay [22], 9%; in assay [23], 28%; in assay [24] it was 24%.

As to `COc1ccccc1N1CCN(c2ncnc3[nH]nc(Br)c23)CC1`, the inhibition in assay [1] is 8%; in assay [2], 12%; in [3], 11%; in assay [4], 90%; in assay [5], 10%; in [6], 9%. The inhibition is 0% in assay [7]; 74% in assay [8]; 23% in assay [25]; 27% in assay [9]; 14% in assay [10]; 14% in [11]. The inhibition in [12] is 11%; in assay [13], 67%; in assay [14], 16%; in assay [15], -9%; in assay [16], 52%; in assay [17] it was -7%. Also, the inhibition was found to be 73% in [18]; 16% in [19]; 5% in [20]; 8% in [21]; 20% in assay [22]; 35% in assay [23]. The inhibition in [24] is -5%.

On to `CCCc1cc(-c2cncc(OC[C@@H](N)Cc3c[nH]c4ccccc34)c2)cc2c(C)n[nH]c12`, for which the result in assay [26] was inactive.

For `Cc1n[nH]c2ccc(-c3cncc(OC[C@@H](N)Cc4c[nH]c5ccccc45)c3)cc12`, in [26], the result was Active. For the same compound, the inhibition in assay [25] turned out to be 42%.
